# From PubChem BioAssay
# TRPC4 agonist: activators of mouse TRPC4 channel; Q9QUQ5; 310,000 compounds, 0.49% hits; HEK293 TRPC4beta/mu-opioid, Fluo4 calcium fluorescence; hits give high values; AID 2237; B-score at 10 µM;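 active = B-score above 5 SD of library B-scores, and initial fluorescence ratio not above library mean plus 5 SD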;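 note: positive B-score marks a calcium rise read as TRPC4 activation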
#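 System – HEK293 cells stably co-expressing mouse TRPC4beta and mu-opioid receptor · Signal – Fluo4 calcium-sensitive dye fluorescence, kinetic, 1 Hz baseline · Benchmarks – buffer (low) and maximal DAMGO (high) · Read-out – B score of integrated fluorescence ratio per well · Incubation – dye loading 45 min room temperature, 110 s kinetic read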
# TRPC4 potent: TRPC4 (mouse) allosteric potentiation; Q9QUQ5; HEK293 TRPC4beta/mu-opioid, DAMGO EC20, Fluo-4 Ca2+ flux; hits give high values; B-score at 10 µM; 310,000 compounds, 0.42% hits; AID 2227;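 active = B-score of calcium response area above 5 SD of library B-scores, with initial fluorescence ratio within 5 SD of library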
# TRPC6 act: mouse TRPC6 channel activation | Q61143 | HEK293-TRPC6 membrane potential dye fluorescence; hits give high values | B-score at 10 µM | 310,000 compounds, 0.13% hits;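 active = B-score of the integrated fluorescence ratio above library mean plus 3 SD, and starting fluorescence ratio within library mean plus 5 SD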;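 note: higher score means more depolarization so channel activation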
# TRPC6 inhibitor: mouse TRPC6 channel inhibition. Q61143. 310,000 compounds, 1.1% hits. AID 2553. HEK293-TRPC6, membrane potential dye, ACh-evoked depolarization; hits give low values. B-score at 10 µM;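 active = B-score under library mean minus 3 SD, initial fluorescence not abnormally high, positive integrated signal ratio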;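 note: B-score derived from integrated fluorescence ratio over the kinetic read; more negative B-score means stronger inhibition of depolarization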
# TRPC4 block: blocks the mouse TRPC4 cation channel | Q9QUQ5 | HEK293 TRPC4beta/mu-opioid, DAMGO-evoked Fluo4 calcium flux; hits give low values | B-score at 10 µM | 300,000 compounds, 0.39% hits | AID 2247;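 active = B-score over 3 SD under the library average, no early fluorescence shift, positive overall ratio signal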
#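 System: stable TRPC4beta/mu-opioid receptor HEK293 cells; Dosing: single-point compound dosing; Measured by: Fluo4 Ca2+ flux fluorescence; Read-out basis: per-well B score of integrated baseline-normalized Fluo4 ratio.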
# Kir21 inh: Kir2.1 (mouse) channel inhibition; B-score at 10 µM; HEK293-Kir2.1, FluxOR thallium flux fluorescence; hits give low values; 310,000 compounds, 0.85% hits; AID 1672; P35561;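 active = fluorescence ratio B-score at or below minus 3 SD of library scores, with starting-brightness B-score within 2 SD, cut at about -4.2 in these data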;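 note: channel flux triggered by added potassium and thallium sulfate stimulus; B-score of peak minus minimum fluorescence over baseline after thallium stimulus; more negative B-score means stronger Kir2.1 block with less thallium influx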
# Target sequence (P35561 whole entry, looked up): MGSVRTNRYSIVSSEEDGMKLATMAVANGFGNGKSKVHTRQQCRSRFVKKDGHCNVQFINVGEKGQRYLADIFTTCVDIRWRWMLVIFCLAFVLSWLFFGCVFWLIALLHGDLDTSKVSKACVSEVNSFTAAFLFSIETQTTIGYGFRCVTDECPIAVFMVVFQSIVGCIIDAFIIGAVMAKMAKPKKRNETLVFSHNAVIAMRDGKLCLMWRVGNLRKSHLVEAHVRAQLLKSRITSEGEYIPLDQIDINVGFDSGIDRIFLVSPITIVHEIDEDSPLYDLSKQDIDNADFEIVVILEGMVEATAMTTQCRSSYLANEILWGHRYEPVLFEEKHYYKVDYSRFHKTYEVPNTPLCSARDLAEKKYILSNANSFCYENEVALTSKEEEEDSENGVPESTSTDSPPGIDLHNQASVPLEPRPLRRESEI
# A number is an active result; n = inactive; ! = a repeat was not active. In the library only some 2.9% were active in any assay of this set; here they are far more common.
SMILES,TRPC4 agonist,TRPC4 potent,TRPC6 act,TRPC6 inhibitor,TRPC4 block,Kir21 inh
c1ccc(CSc2nnc(Cc3ccccc3)o2)cc1,n,n,n,n,n,n
O=C(CCNC(=O)c1ccc(Cl)cc1)Nc1ccccc1N1CCCCC1,n,n,n,n,-5,-4.6
Cc1ccccc1NC(=O)NC1CCCc2ccccc21 (configuration not stated),n,n,n,n,n,n
CCCOc1ccc(C(=O)NNC(=S)NC(=O)c2ccccc2[N+](=O)[O-])cc1,n,n,n,n,n,n
Cc1ccc(OCC(=O)OCc2nc3scc(-c4ccccc4)c3c(=O)[nH]2)cc1C,n,n,n,n,n,n
O=[N+]([O-])c1ccc(N2CCOCC2)nc1,n,n,n,n,n,n
COCCn1c(=NC(=O)CSC(C)=O)sc2cc(OC)ccc21,n,n,n,n,n,n
COC(=O)C1CC(Cl)CN1c1ncc(C(F)(F)F)cc1Cl (configuration not stated),n,11,n,n,n,n
O=C(Nc1ccc2c(c1)OCO2)C1CC(c2cccc(Br)c2)=NO1 (configuration not stated),n,n,n,n,n,n
CC1CC(C)CN(CCOc2ccccc2-c2ccccc2)C1 (configuration not stated),n,n,n,n,n,-6.3
Clc1nc(Nc2ccc(N3CCOCC3)cc2)c2ccccc2n1,n,n,n,n,n,n
COc1ccccc1OCC(=O)NCCSCc1ccc(Cl)cc1,n,n,n,n,n,-4.71
N#C/C(C(=O)NCc1ccccc1)=C1/SC(Cc2ccc(Cl)cc2)C(=O)N1c1ccccc1 (configuration not stated),n,n,n,n,n,n
O=C(Cn1c(=O)oc2cc(S(=O)(=O)NCc3ccccc3)ccc21)N1CCCC1,n,n,n,n,n,n
Cc1cnc(C(=O)Nc2cc(S(=O)(=O)N3CCOCC3)ccc2N2CCN(C)CC2)cn1,n,11,n,n,n,n
Cc1nc2ccc(S(=O)(=O)N(C)CC(=O)Nc3ccccc3F)cc2s1,n,n,n,n,n,n
CCN(CCO)C(=O)c1ccc2nc(Cc3ccc(OC)cc3)oc2c1,n,n,n,n,n,n
Cc1cc(C)c(S(=O)(=O)N2CCCOC2CNC(=O)C(=O)NCc2cccs2)c(C)c1 (configuration not stated),n,n,n,n,n,n
C[C@H](NC(=O)OC(C)(C)C)c1nnc(SCC(=O)Nc2cccc(Cl)c2)o1,n,n,n,n,n,-4.3
COc1ccc(CCNC(=O)CCSc2nc(-c3ccco3)cc(C(F)(F)F)n2)cc1OC,n,n,n,n,n,-4.4
CCCOc1ccc(C(=O)NNC(=S)NC(=O)c2ccco2)cc1,217,n,n,n,n,n
CC(=O)n1c2c(c3ccccc31)OC(N)=C(C#N)C2c1ccc(C(C)C)cc1 (configuration not stated),n,12,n,n,n,n
CCN(Cc1ccccc1)S(=O)(=O)c1ccc(C(=O)N(CCCN(C)C)c2nc3c(F)cccc3s2)cc1,112,n,n,n,n,n
COc1ccc(N2CCN(S(=O)(=O)CCNC(=O)C3CC(=O)N(c4ccccc4)C3)CC2)cc1 (configuration not stated),n,n,n,n,n,n
CCOC(=O)CCCNC(=O)COC(=O)c1ccc(O)cc1,n,n,n,n,n,n
SMILES,TRPC4 agonist,TRPC4 potent,TRPC6 act,TRPC6 inhibitor,TRPC4 block,Kir21 inh
CC(C)(C)[C@]1(O)CCN2C[C@H]3c4ccccc4CCc4cccc(c43)[C@@H]2C1,61,n,n,n,n,n
Cc1ccc(C)c(-n2cc(CNCCc3cnccn3)c(-c3ccccc3)n2)c1,108,n,n,n,n,n
O=C(c1ccc([N+](=O)[O-])cc1)N1CCN(c2ncc(Br)cn2)CC1,219,n,n,n,n,n
CCOC(=O)c1c(NC(=O)COc2ncnc3ccccc23)sc(C)c1CC,n,n,n,n,n,n
COc1cc(CNCc2cccc3ccccc23)cc(OC)c1,n,n,n,n,n,-4.7
O=C(NCc1cccnc1)C(=O)C1C(=O)Nc2ccccc21 (configuration not stated),n,n,n,n,n,n
CC(C)CN(C(=O)CC1CCCC1)c1c(N)n(Cc2ccccc2)c(=O)[nH]c1=O,n,n,n,n,n,n
CCCn1cc(CN2CCc3ccc(NC(=O)C4CCCO4)cc3C2)c(C)n1 (configuration not stated),n,n,n,n,n,n
Cc1ccc(S(=O)(=O)O/N=C2\CCCc3ccccc32)cc1,n,n,n,n,n,n
Cc1cccn2c(=O)c3cc(C(N)=S)c(=N)n(CCCN4CCOCC4)c3nc12,n,n,n,n,n,n
Cc1ccc2c(c1)Oc1ccccc1C=C2C(=O)O,n,n,n,n,n,n
CCCCCCCCC[n+]1cccc2c3ccccc3ccc21,n,n,n,-5.7,n,-10
CCCN1CCC(NC(=O)Cc2ccc(C)cc2)CC1,62,10,n,n,n,n
CSc1ccc(C(=O)NCC(c2ccco2)N(C)C)cc1[N+](=O)[O-] (configuration not stated),293,n,n,n,n,n
O=C1Nc2cc(C(=O)NCCCN3CCCC3)ccc2S/C1=C\c1ccccc1,n,n,n,n,n,-4.9
Cc1c(N2C(=O)C3C4C=CC(C4)C3C2=O)c(=O)n(-c2ccccc2)n1C (configuration not stated),n,n,n,n,n,n
C=CCOCC(O)Cn1c(N2CCCC2)nc2c1c(=O)[nH]c(=O)n2C (configuration not stated),n,n,n,n,n,n
CCN1CCN(CCNC(=O)c2ccc(/C=C3/Sc4ccccc4N(Cc4ccccc4C)C3=O)cc2)CC1,n,n,n,n,n,-5.57
Cc1ccc(S(=O)(=O)c2c(C(=O)c3ccccc3)cnc3cc4c(cc23)OCCO4)cc1,n,18,n,n,n,n
COCCNC(=O)/C(C#N)=C/c1cc(C(C)C)c(OC)cc1C,n,17,n,n,n,n
O=c1[nH]ncc(N2CCCCC2)c1Cl,n,n,n,n,n,n
COc1ccc(Cl)cc1NC(=O)CN(C)C(=O)CN1C(=O)NC2(CCCC2)C1=O,n,n,n,n,n,n
CNS(=O)(=O)c1cccc2cccnc12,n,n,n,n,n,n
CC1CCCCN1C(=O)C1CCN(S(=O)(=O)c2ccc(-n3cnnn3)cc2)CC1 (configuration not stated),n,n,n,n,n,n
CN(C)CCCOc1cccc(Cl)c1,64,32,n,n,n,n
